Experimental data gathered from unrelated publications.
Compare with care: the assays were run in different laboratories.
Oprk1: Kappa-type opioid receptor (Oprk1, Rattus norvegicus, UniProt P34975)
MAOA: Amine oxidase [flavin-containing] A (MAOA, Homo sapiens, UniProt P21397)
DPP3: Dipeptidyl peptidase 3 (DPP3, Homo sapiens, UniProt Q9NY33)

SMILES	target	read-out	mode	technique	tested at	time	inhibition [%]
CN(C)C(=O)COC(=O)Cc1ccc(OC(=O)c2ccc(NC(=N)N)cc2)cc1	Ubiquitin carboxyl-terminal hydrolase 2 (USP2, Homo sapiens, UniProt O75604)	enzyme activity	inhibitor		10 µM		1
O=C(Nc1cccnn1)N1CCN([C@@H]2CCOc3cc(C(F)(F)F)ccc32)CC1	Oprk1	cell-free assay			20 µM		21
CCN(CC)CCCC[C@H](NC(=O)[C@H](CC(C)C)NC(=O)[C@H](C)NC(=O)[C@H](Cc1ccccc1)NC(=O)c1ccc(C(C)(C)C)cc1)C(=O)N[C@@H](CO)C(=O)OC	Oprk1	ligand displacement		radioligand	10 µM		91
O=C(NC[C@H](O)CO)[C@@H]1C[C@H](c2ccccc2)CCN1 (mixture of isomers)	Alpha-1A adrenergic receptor (ADRA1A, Homo sapiens, UniProt P35348)	ligand displacement		radioligand	10 µM		-16.2
O=C(Nc1ccc([N+](=O)[O-])cc1[N+](=O)[O-])c1ccc2c(c1)OCO2	MAOA	enzyme activity	inhibitor		1 µM	20 min	44
C#Cc1n[nH]c2c(-c3cn([C@@H](C)c4ccccn4)c(=O)[nH]c3=O)cc(F)cc12	Focal adhesion kinase 1 (PTK2, Homo sapiens, UniProt Q05397)	enzyme activity	inhibitor		0.1 µM		4.5
CN(CCN1CCC(OC(=O)Nc2ccccc2-c2ccccc2)CC1)C(=O)c1ccc(CN2CCC(C(N)=O)CC2)cc1	MAOA	enzyme activity	inhibitor		1 µM		-2
CCOC(=O)c1ccc(OC(=O)CCCCCNC(=N)N)cc1	DPP3	enzyme activity	inhibitor		10 µM		4
Cc1ncc(C)n2nc(/C=C/c3nc(N4CCCC4)cc(N4CCOCC4)n3)nc12	Angiotensin-converting enzyme 2 (ACE2, Homo sapiens, UniProt Q9BYF1)	enzyme activity	inhibitor		10 µM		11
COCc1c(-c2cc3cc(C)cc(OC)c3s2)c2c(N)ncnn2c1CN1CCNC(=O)C1	Thromboxane-A synthase (TBXAS1, Homo sapiens, UniProt P24557)	enzyme activity	inhibitor		10 µM		86
CC(C)C[C@H](NC(=O)[C@H]1O[C@@H]1C(=O)O)C(=O)NCCCCN=C(N)N	Cathepsin S (CTSS, Homo sapiens, UniProt P25774)	enzyme activity	inhibitor		5 nM		18
O=C(O)C(=O)Nc1sc2c(c1C(=O)O)CCNC2	Tyrosine-protein phosphatase non-receptor type 1 (PTPN1, Homo sapiens, UniProt P18031)	enzyme activity	inhibitor		30 µM		~50
C[C@H](C(=O)N[C@H]1COc2ccccc2[C@@H]1S(C)(=O)=O)c1ccc(F)cc1	MAOA	cell-free assay	inhibitor		10 µM		-2
Cn1cc(-c2cccc(N3CCc4c(sc5c4CC(C)(C)C5)C3=O)c2CO)cc(Nc2ccncn2)c1=O	Cyclin-dependent kinase 5, with p25 (CDK5, Homo sapiens, UniProt Q00535)	enzyme activity	inhibitor		1 µM		2
N=C(N)c1ccc2cc(OC(=O)c3ccc(N=C(N)N)cc3)ccc2c1	DPP3	enzyme activity	inhibitor		10 µM		3
CN1CCN(CCCCOc2ccc3occc(=O)c3c2)CC1	MAOA	enzyme activity	inhibitor	fluorescence	10 µM		5
